Legend:
Type in all cases: functional, cell-based
SW480 = assay: Cytotoxicity against human SW480 cells after 48 hrs by MTT assay
How it was run: (§1)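 Log-phase cells (40000–50000 cells/mL) grown in DMEM with 10% fetal calf serum (5% CO2, 37 °C) and exposed 48 h to five concentrations, 3–5 replicates. Read-out was MTT with absorbance at 570 nm; IC50 reported as mean ± SD of three independent experiments. Resistant A549 and HeLa sublines were made by stepwise paclitaxel selection; resistance index = IC50(resistant)/IC50(sensitive).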

A549 = assay: Cytotoxicity against human A549 cells after 48 hrs by MTT assay; how it was run: as §1
K562 = assay: Cytotoxicity against human K562 cells after 48 hrs by MTT assay; how it was run: as §1
HeLa = assay: Cytotoxicity against human HeLa cells after 48 hrs by MTT assay; how it was run: as §1
[1] = Cytotoxicity against human QGY cells after 48 hrs by MTT assay; how it was run: as §1

| Structure (SMILES) | IC50 (SW480; Homo sapiens, SW480, 48 h) [µM] | IC50 (A549; Homo sapiens, A549, 48 h) [µM] | IC50 (K562; Homo sapiens, K562, 48 h) [µM] | IC50 (HeLa; Homo sapiens, HeLa, 48 h) [µM] | IC50 ([1]; Homo sapiens, QGY, 48 h) [µM] | IC50 (SW480; sw480) [µM] | IC50 (HeLa; hela) [µM] | IC50 ([1]; qgy) [µM] | IC50 (A549; a549) [µM] | IC50 (K562; k562) [µM] |
| --- | --- | --- | --- | --- | --- | --- | --- | --- | --- | --- |
| CCOC(=O)[C@]1(C(=O)NCc2ccc(C)cc2)C[C@@H]1c1cc(OC)c(OC)c(OC)c1 | > 100 | 34.9 | 20.4 | > 100 | > 100 | – | – | – | – | – |
| CCOC(=O)C1(C(=O)NCCc2cccc(F)c2)CC1c1cc(OC)c(OC)c(OC)c1 (cis isomer) | – | 52.3 | 76.1 | – | – | 35.5 | 28.1 | 39.9 | – | – |
| CCOC(=O)[C@@]1(C(=O)NCc2ccc(C)cc2)C[C@H]1c1cc(OC)c(OC)c(OC)c1 | > 100 | 17.1 | > 100 | 19.7 | 26.4 | – | – | – | – | – |
| CCOC(=O)C1(C(=O)NCc2ccc(C)cc2)CC1c1cc(OC)c(OC)c(OC)c1 (cis isomer) | – | 18.7 | > 100 | 33.2 | – | 29 | – | > 100 | – | – |
| CCOC(=O)C1(C(=O)NCc2ccc(OC)cc2)CC1c1cc(OC)c(OC)c(OC)c1 (trans isomer) | – | – | – | – | – | – | – | – | 73.8 | – |
| CCOC(=O)[C@]1(C(=O)Nc2ccccc2)C[C@@H]1c1cc(OC)c(OC)c(OC)c1 | 31.7 | 21.3 | > 100 | > 100 | 38.1 | – | – | – | – | – |
| CCOC(=O)C1(C(=O)Nc2ccccc2Cl)CC1c1cc(OC)c(OC)c(OC)c1 (stereo in doubt; cis) | – | 18 | – | – | 36.1 | 27.2 | 22.1 | – | – | 41.4 |
| COc1cc([C@H]2C[C@]2(CO)C(=O)Nc2ccccc2)cc(OC)c1OC | > 100 | > 100 | > 100 | > 100 | > 100 | – | – | – | – | – |
| COc1cc([C@H]2C[C@@]2(CO)C(=O)Nc2ccccc2Cl)cc(OC)c1OC | > 100 | > 100 | > 100 | > 100 | > 100 | – | – | – | – | – |
| CCOC(=O)[C@@]1(C(=O)Nc2ccccc2)C[C@H]1c1cc(OC)c(OC)c(OC)c1 | > 100 | 65.9 | > 100 | > 100 | 48.7 | – | – | – | – | – |
| COc1cc([C@@H]2C[C@@]2(CO)C(=O)Nc2ccccc2Cl)cc(OC)c1OC | 10.7 | 11.4 | 18.4 | 13.3 | 24.5 | – | – | – | – | – |
| CCOC(=O)C1(C(=O)Nc2cccc(Cl)c2)CC1c1cc(OC)c(OC)c(OC)c1 (stereo in doubt; trans) | – | – | – | – | – | 28.7 | > 100 | > 100 | 45.2 | > 100 |
| CCOC(=O)C1(C(=O)NCCc2ccccc2F)CC1c1cc(OC)c(OC)c(OC)c1 (trans isomer) | – | – | – | – | – | 16.9 | > 100 | 46.8 | 31.1 | 79.1 |
| COc1cc([C@H]2C[C@@]2(CO)C(=O)Nc2ccccc2)cc(OC)c1OC | > 100 | > 100 | > 100 | > 100 | > 100 | – | – | – | – | – |
| CCOC(=O)C1(C(=O)Nc2cccc([N+](=O)[O-])c2)CC1c1cc(OC)c(OC)c(OC)c1 (stereo in doubt; trans) | – | – | – | – | – | 49.5 | > 100 | – | 80.3 | – |
| CCOC(=O)C1(C(=O)Nc2ccccc2)CC1c1cc(OC)c(OC)c(OC)c1 (trans isomer) | – | – | – | – | – | > 100 | – | > 100 | 48.6 | – |
| COc1cc([C@@H]2C[C@]2(CO)C(=O)NCc2ccc(C)cc2)cc(OC)c1OC | 26.8 | 10.5 | > 100 | 17.4 | 25.1 | – | – | – | – | – |
| CCOC(=O)[C@@]1(C(=O)Nc2ccccc2Cl)C[C@@H]1c1cc(OC)c(OC)c(OC)c1 | 46.7 | 29 | 49.4 | > 100 | > 100 | – | – | – | – | – |

| Structure (SMILES) | IC50 (SW480; Homo sapiens, SW480, 48 h) [µM] | IC50 (A549; Homo sapiens, A549, 48 h) [µM] | IC50 (K562; Homo sapiens, K562, 48 h) [µM] | IC50 (HeLa; Homo sapiens, HeLa, 48 h) [µM] | IC50 ([1]; Homo sapiens, QGY, 48 h) [µM] | IC50 (SW480; sw480) [µM] | IC50 (HeLa; hela) [µM] | IC50 ([1]; qgy) [µM] | IC50 (A549; a549) [µM] | IC50 (K562; k562) [µM] |
| --- | --- | --- | --- | --- | --- | --- | --- | --- | --- | --- |
| COc1cc([C@H]2C[C@@]2(CO)C(=O)NCc2ccc(C)cc2)cc(OC)c1OC | > 100 | 63.8 | > 100 | > 100 | > 100 | – | – | – | – | – |
| CCOC(=O)C1(C(=O)NCCc2ccccc2F)CC1c1cc(OC)c(OC)c(OC)c1 (cis isomer) | – | 27.3 | > 100 | 58.2 | 34.1 | 86.3 | – | – | – | – |
| CCOC(=O)[C@]1(C(=O)Nc2ccccc2)C[C@H]1c1cc(OC)c(OC)c(OC)c1 | > 100 | 37.3 | > 100 | > 100 | > 100 | – | – | – | – | – |
| CCOC(=O)C1(C(=O)Nc2ccccc2[N+](=O)[O-])CC1c1cc(OC)c(OC)c(OC)c1 (stereo in doubt) | 34.1 | 24.5 | 56.3 | 40.2 | 54.1 | – | – | – | – | – |
| CCOC(=O)C1(C(=O)Nc2ccccc2Cl)CC1c1cc(OC)c(OC)c(OC)c1 (stereo in doubt; trans) | – | – | – | – | – | 66.7 | 76.4 | 48.8 | 18.5 | 14.2 |
| CCOC(=O)C1(C(=O)NCCc2cccc(F)c2)CC1c1cc(OC)c(OC)c(OC)c1 (trans isomer) | – | – | – | – | – | 79.3 | 58.2 | > 100 | 64.3 | > 100 |
| CCOC(=O)C1(C(=O)Nc2ccc(OC)cc2)CC1c1cc(OC)c(OC)c(OC)c1 (cis isomer) | 66.3 | 61.4 | > 100 | 81.6 | 86.1 | – | – | – | – | – |
| CCOC(=O)C1(C(=O)NCc2ccccc2)CC1c1cc(OC)c(OC)c(OC)c1 (trans isomer) | – | – | – | – | – | > 100 | 76.3 | – | > 100 | – |
| CCOC(=O)C1(C(=O)NCc2ccc(F)cc2)CC1c1cc(OC)c(OC)c(OC)c1 (stereo in doubt) | 34.1 | 29.4 | 45.1 | 32.3 | 59.4 | – | – | – | – | – |
| CCOC(=O)C1(C(=O)NCc2ccc(C)cc2)CC1c1cc(OC)c(OC)c(OC)c1 (trans isomer) | – | – | – | – | – | > 100 | 25.6 | 37.9 | 21.4 | – |
| COc1ccc(/C=C\c2cc(OC)c(OC)c(OC)c2)cc1O [COMBRETASTATIN A4] | 0.0182 | 0.0056 | 0.0048 | 0.0021 | 0.0265 | – | – | – | – | – |
| CCOC(=O)[C@@]1(C(=O)Nc2ccccc2Cl)C[C@H]1c1cc(OC)c(OC)c(OC)c1 | 30.1 | 17.6 | > 100 | 14.4 | 34.3 | – | – | – | – | – |
| COc1cc([C@H]2C[C@]2(CO)C(=O)Nc2ccccc2Cl)cc(OC)c1OC | 40.2 | 36.7 | > 100 | 45.5 | 40.7 | – | – | – | – | – |
| CCOC(=O)C1(C(=O)NCCc2ccc(F)cc2)CC1c1cc(OC)c(OC)c(OC)c1 (cis isomer) | 75.1 | – | > 100 | 58.1 | > 100 | – | – | – | 49.3 | – |
| CCOC(=O)C1(C(=O)NCCc2ccc(F)cc2)CC1c1cc(OC)c(OC)c(OC)c1 (trans isomer) | – | – | – | – | – | 40.3 | 35 | – | > 100 | – |
| COc1cc([C@H]2C[C@]2(CO)C(=O)NCc2ccc(C)cc2)cc(OC)c1OC | 94 | 60.7 | > 100 | 57.8 | 56.1 | – | – | – | – | – |
| CCOC(=O)C1(C(=O)Nc2ccc(OC)cc2)CC1c1cc(OC)c(OC)c(OC)c1 (stereo in doubt) | – | – | – | – | – | > 100 | > 100 | > 100 | > 100 | – |
